From ChEMBL document CHEMBL1148835, “Weak base dispiro-1,2,4-trioxolanes: potent antimalarial ozonides” (Bioorg Med Chem Lett, 2007)
In brackets after ≈: the same amount, converted by molar mass.

Key:
Plasmodium berghei = assay: Antimalarial activity as reduced parasitaemia against Plasmodium berghei infected MORO mice (Mus musculus) at 10 mg/kg peroral dose; format: functional; set-up: scale not given: the % may be the effect or the level left; details: route oral
How it was run: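 Groups of three P. berghei-infected MORO mice were given a single oral 10 mg/kg dose on day 1 post-infection. Read-out was percent reduction in parasitemia on day 3 post-infection.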

Plasmodium falciparum [1] = assay: Antimalarial activity against chloroquine-sensitive Plasmodium falciparum NF54; format: functional, organism-based
How it was run: (§1)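 In vitro growth assay using asexual P. falciparum cultures, K1 for line 1 and NF54 for line 2. Each value is the mean of 2–3 determinations. Individual measurements differed by less than 50%.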

Plasmodium falciparum [2] = assay: Antimalarial activity against chloroquine-resistant Plasmodium falciparum K1; format: functional, organism-based; how it was run: as §1
[3] = Plasma clearance in Sprague-Dawley rat at 25 mg/kg, iv and 50 mg/kg, po; format: ADME, organism-based
How it was run: (§2)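 Rats were dosed 25 mg/kg IV via a jugular cannula in aqueous citrate buffer, pH 3. Separately, 50 mg/kg was given by oral gavage as a suspension in 0.5% w/v aqueous HPMC. Carotid-cannula serial blood samples were centrifuged immediately and the plasma stored at -80 °C. Plasma was assayed by LC/MS against a calibration curve prepared in plasma. Values are the average of 2–3 determinations.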

[4] = Biodistribution in Sprague-Dawley rat at 25 mg/kg, iv and 50 mg/kg, po; format: ADME, organism-based; details: in vivo; how it was run: as §2
[5] = Half life in Sprague-Dawley rat at 25 mg/kg, iv and 50 mg/kg, po; format: ADME, organism-based; details: in vivo; how it was run: as §2
[6] = biological target: Voltage-gated inwardly rectifying potassium channel KCNH2 (Homo sapiens, UniProt Q12809); assay: Inhibition of hERG by patch clamp assay; format: toxicity
Voltage-gated inwardly rectifying potassium channel KCNH2, sequence (Q12809 whole entry): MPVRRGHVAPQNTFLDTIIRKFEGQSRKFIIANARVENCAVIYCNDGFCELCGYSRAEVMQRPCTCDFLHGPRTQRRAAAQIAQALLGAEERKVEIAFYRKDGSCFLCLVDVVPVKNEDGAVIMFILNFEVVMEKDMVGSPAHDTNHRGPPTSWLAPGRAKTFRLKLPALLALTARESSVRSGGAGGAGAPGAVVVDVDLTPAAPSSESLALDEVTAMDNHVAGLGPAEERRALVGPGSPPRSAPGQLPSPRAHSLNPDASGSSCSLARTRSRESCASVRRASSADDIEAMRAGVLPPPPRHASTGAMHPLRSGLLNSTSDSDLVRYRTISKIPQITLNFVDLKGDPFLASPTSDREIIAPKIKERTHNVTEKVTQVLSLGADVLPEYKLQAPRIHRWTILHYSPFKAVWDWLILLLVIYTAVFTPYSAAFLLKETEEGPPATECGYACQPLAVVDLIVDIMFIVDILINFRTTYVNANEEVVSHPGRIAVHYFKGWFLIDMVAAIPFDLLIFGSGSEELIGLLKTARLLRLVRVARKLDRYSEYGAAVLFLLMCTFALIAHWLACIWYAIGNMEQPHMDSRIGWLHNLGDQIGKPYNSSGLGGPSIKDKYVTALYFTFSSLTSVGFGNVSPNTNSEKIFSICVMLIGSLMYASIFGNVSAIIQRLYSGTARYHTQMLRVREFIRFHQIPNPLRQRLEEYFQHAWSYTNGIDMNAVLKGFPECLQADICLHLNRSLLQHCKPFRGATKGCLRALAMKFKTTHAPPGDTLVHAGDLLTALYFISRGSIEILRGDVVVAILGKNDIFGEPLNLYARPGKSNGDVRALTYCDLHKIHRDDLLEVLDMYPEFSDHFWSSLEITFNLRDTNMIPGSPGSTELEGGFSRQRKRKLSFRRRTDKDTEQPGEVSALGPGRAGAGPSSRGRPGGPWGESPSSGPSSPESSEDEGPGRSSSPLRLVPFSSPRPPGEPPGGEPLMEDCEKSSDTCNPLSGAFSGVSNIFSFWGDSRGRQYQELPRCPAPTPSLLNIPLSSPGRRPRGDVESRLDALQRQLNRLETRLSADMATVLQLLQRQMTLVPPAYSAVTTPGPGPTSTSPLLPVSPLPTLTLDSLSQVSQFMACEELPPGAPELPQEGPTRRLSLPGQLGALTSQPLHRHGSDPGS

Rattus norvegicus = species on record: Rattus norvegicus; assay: Neurotoxicity in rat; format: toxicity, organism-based; details: in vivo
How it was run: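 Five-day toxicity study in male rats with daily oral administration, including observation for signs of neurotoxicity.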

[7] = Bioavailability in Sprague-Dawley rat at 25 mg/kg, po; format: ADME, organism-based; details: in vivo
[8] = Plasma clearance in Sprague-Dawley rat at 4 mg/kg, iv and 10 mg/kg, po; format: ADME, organism-based
How it was run: (§3)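 Rats were dosed 4 mg/kg IV via a jugular cannula fitted the day before, in 40% v/v propylene glycol, 10% v/v ethanol and water. Separately, 10 mg/kg was given by oral gavage as a suspension in 0.5% w/v aqueous HPMC. Serial blood was drawn via a carotid cannula and the plasma stored at -80 °C. Plasma was quantified by LC/MS against a calibration curve prepared in plasma. Values are the average of 2–3 determinations.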

[9] = Biodistribution in Sprague-Dawley rat at 4 mg/kg, iv and 10 mg/kg, po; format: ADME, organism-based; details: in vivo; how it was run: as §3
[10] = Half life in Sprague-Dawley rat at 4 mg/kg, iv and 10 mg/kg, po; format: ADME, organism-based; details: in vivo; how it was run: as §3
[11] = Biodistribution in Sprague-Dawley rat at 10 mg/kg, iv and 50 mg/kg, po; format: ADME, organism-based; details: in vivo
How it was run: (§4)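 Rats were dosed 10 mg/kg IV via a jugular cannula in 10% v/v propylene glycol, 10% v/v ethanol and water. Separately, 50 mg/kg was given by oral gavage as a suspension in 0.5% w/v aqueous HPMC. Serial blood was drawn via a carotid cannula and the plasma stored at -80 °C. LC/MS quantification used a calibration curve prepared in plasma. Values are the average of 2–3 determinations.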

[12] = Bioavailability in Sprague-Dawley rat at 10 mg/kg, po; format: ADME, organism-based; details: in vivo; how it was run: as §3
[13] = Plasma clearance in Sprague-Dawley rat at 10 mg/kg, iv and 50 mg/kg, po; format: ADME, organism-based; how it was run: as §4
[14] = Half life in Sprague-Dawley rat at 10 mg/kg, iv and 50 mg/kg, po; format: ADME, organism-based; details: in vivo; how it was run: as §4

| Compound | Activity (Plasmodium berghei) | IC50 (Plasmodium falciparum [1]) | IC50 (Plasmodium falciparum [2]) | further results |
| --- | --- | --- | --- | --- |
| NC(=O)CN(CC(N)=O)C[C@H]1CC[C@]2(CC1)OO[C@]1(O2)C2CC3CC(C2)CC1C3 | 86% | 2 ng/mL (≈ 4.91 nM) | 1.7 ng/mL (≈ 4.17 nM) |  |
| CS(=O)(=O)O.c1csc(NC[C@H]2CC[C@]3(CC2)OOC2(O3)C3CC4CC(C3)CC2C4)n1 (stereo partly drawn) |  | 2.2 ng/mL | 2.3 ng/mL |  |
| CS(=O)(=O)O.O=C(O)CNC[C@H]1CC[C@]2(CC1)OOC1(O2)C2CC3CC(C2)CC1C3 (stereo partly drawn) |  | 17 ng/mL | 11 ng/mL |  |
| NS(=O)(=O)c1ccc(NC[C@H]2CC[C@]3(CC2)OO[C@]2(O3)C3CC4CC(C3)CC2C4)cc1 | 99.95% |  |  |  |
| NC(=O)CNC[C@H]1CC[C@]2(CC1)OO[C@]1(O2)C2CC3CC(C2)CC1C3 |  | 0.59 ng/mL (≈ 1.68 nM) | 0.3 ng/mL (≈ 0.856 nM) | clearance [3]: 102 mL/min/kg; Vd [4]: 13 L/kg; half-life [5]: 1.57 h; IC50 [6]: 2700 nM; Activity (Rattus norvegicus): Non-toxic; bioavailability [7]: 58% |
| C1C2CC3CC1CC(C2)C31OO[C@]2(CC[C@@H](CNC3CC3)CC2)O1.CS(=O)(=O)O (stereo partly drawn) |  | 0.45 ng/mL | 0.56 ng/mL |  |
| Cc1ccc(S(=O)(=O)O)cc1.N[C@H]1CC[C@]2(CC1)OO[C@]1(O2)C2CC3CC(C2)CC1C3 | 98% | 0.31 ng/mL |  |  |
| CS(=O)(=O)O.NC(=O)CCNC[C@H]1CC[C@]2(CC1)OOC1(O2)C2CC3CC(C2)CC1C3 (stereo partly drawn) | 99.92% | 0.91 ng/mL | 0.41 ng/mL |  |
| CCOC(=O)NC[C@H]1CC[C@]2(CC1)OO[C@]1(O2)C2CC3CC(C2)CC1C3 |  | 0.56 ng/mL (≈ 1.53 nM) |  |  |
| OC[C@H]1CC[C@]2(CC1)OO[C@]1(O2)C2CC3CC(C2)CC1C3 |  |  |  | clearance [8]: 136 mL/min/kg; Vd [9]: 5.3 L/kg; half-life [10]: 0.45 h |
| Cl.c1cn(C[C@H]2CC[C@]3(CC2)OO[C@]2(O3)C3CC4CC(C3)CC2C4)cn1 |  | 1.1 ng/mL | 1.3 ng/mL | Vd [11]: 4.1 L/kg; bioavailability [12]: 36%; clearance [13]: 60.1 mL/min/kg; half-life [14]: 0.783 h; Activity (Rattus norvegicus): Non-toxic |
| c1cnn(C[C@H]2CC[C@]3(CC2)OO[C@]2(O3)C3CC4CC(C3)CC2C4)c1 | 78% | 1.2 ng/mL (≈ 3.48 nM) | 1 ng/mL (≈ 2.9 nM) |  |
| c1cn(CC[C@H]2CC[C@]3(CC2)OO[C@]2(O3)C3CC4CC(C3)CC2C4)cn1 |  | 0.4 ng/mL (≈ 1.12 nM) | 0.44 ng/mL (≈ 1.23 nM) |  |
| OCC[C@H]1CC[C@]2(CC1)OO[C@]1(O2)C2CC3CC(C2)CC1C3 | 89% | 0.75 ng/mL (≈ 2.43 nM) | 0.3 ng/mL (≈ 0.973 nM) |  |
| CS(=O)(=O)O.NOC[C@H]1CC[C@]2(CC1)OOC1(O2)C2CC3CC(C2)CC1C3 (stereo partly drawn) | 47% | 20 ng/mL | 28 ng/mL |  |
| CC(C)(C)C1CCC2(CC1)OOC1(CCC(CN)CC1)O2.CS(=O)(=O)O (stereo not drawn) | 0% | > 100 ng/mL | > 100 ng/mL |  |
| CC(C)(N)CNC[C@H]1CC[C@]2(CC1)OOC1(O2)C2CC3CC(C2)CC1C3.CS(=O)(=O)O.CS(=O)(=O)O (stereo partly drawn) |  | 0.83 ng/mL | 0.49 ng/mL |  |
| Cl.NCC[C@H]1CC[C@]2(CC1)OO[C@]1(O2)C2CC3CC(C2)CC1C3 |  | 0.48 ng/mL | 0.15 ng/mL |  |
| C1C2CC3CC1CC(C2)[C@]31OO[C@@]2(CC[C@H](Cc3nnn[nH]3)CC2)O1 | 40% | 55 ng/mL (≈ 159 nM) | 46 ng/mL (≈ 133 nM) |  |
| c1c[nH]c(C[C@H]2CC[C@]3(CC2)OO[C@]2(O3)C3CC4CC(C3)CC2C4)n1 | 71% |  |  |  |
| CS(=O)(=O)O.NC[C@H]1CC[C@]2(CC1)OOC1(O2)C2CC3CC(C2)CC1C3 (stereo partly drawn) |  |  | 0.39 ng/mL | clearance [3]: 177 mL/min/kg; Vd [4]: 39 L/kg; half-life [5]: 2.5 h; IC50 [6]: 1800 nM; Activity (Rattus norvegicus): Non-toxic; bioavailability [7]: 31% |
| O=C1CN(C[C@H]2CC[C@]3(CC2)OO[C@]2(O3)C3CC4CC(C3)CC2C4)CCN1 |  | 1.8 ng/mL (≈ 4.78 nM) | 1.3 ng/mL (≈ 3.45 nM) |  |
| NC(=O)c1cn(C[C@H]2CC[C@]3(CC2)OO[C@]2(O3)C3CC4CC(C3)CC2C4)cn1 | 99.76% |  |  |  |
| CN(C)C[C@H]1CC[C@]2(CC1)OOC1(O2)C2CC3CC(C2)CC1C3.CS(=O)(=O)O (stereo partly drawn) |  | 0.75 ng/mL | 0.35 ng/mL |  |
| NS(=O)(=O)c1ccc(N[C@H]2CC[C@]3(CC2)OO[C@]2(O3)C3CC4CC(C3)CC2C4)cc1 | 99.98% | 3 ng/mL (≈ 6.9 nM) | 2.7 ng/mL (≈ 6.21 nM) |  |
| O=CN1CCN(C[C@H]2CC[C@]3(CC2)OO[C@]2(O3)C3CC4CC(C3)CC2C4)CC1 | 99.01% |  |  |  |
| NC(=O)c1cncn1C[C@H]1CC[C@]2(CC1)OO[C@]1(O2)C2CC3CC(C2)CC1C3 | 99.77% |  |  |  |
| CS(=O)(=O)O.c1ncn(C[C@H]2CC[C@]3(CC2)OOC2(O3)C3CC4CC(C3)CC2C4)n1 (stereo partly drawn) |  | 1.7 ng/mL | 0.9 ng/mL |  |
| NC(=O)c1ccc(N[C@H]2CC[C@]3(CC2)OO[C@]2(O3)C3CC4CC(C3)CC2C4)cc1 | 99.98% | 1 ng/mL (≈ 2.51 nM) | 1.1 ng/mL (≈ 2.76 nM) |  |
